Test results: ChEMBL document CHEMBL3797085, “Structure-Based Design and Synthesis of Novel Inhibitors Targeting HDAC8 from Schistosoma mansoni for the Treatment of Schistosomiasis” (J Med Chem, 2016)
The source made the active and inactive calls. The rule behind the calls is not given here.

How the values were obtained:
Histone deacetylase 1 [1] = target: T1, Histone deacetylase 1 (Homo sapiens, UniProt Q13547); experiment: Inhibition of recombinant human HDAC1 using Cbz-(Ac)Lys-AMC as substrate at 10 uM preincubated for 90 mins followed by trypsin addition measured after 20 mins by fluorescence assay relative to control
Histone deacetylase 8 [2] = target: T2, Histone deacetylase 8 (Schistosoma mansoni, UniProt A5H660); experiment: Inhibition of recombinant Schistosoma mansoni HDAC8 expressed in Escherichia coli using Fluor de Lys as substrate preincubated for 90 mins followed by BML-KI176 addition measured after 45 mins by fluorescence assay; conditions: read-out: IC50
T2 sequence (A5H660 whole entry): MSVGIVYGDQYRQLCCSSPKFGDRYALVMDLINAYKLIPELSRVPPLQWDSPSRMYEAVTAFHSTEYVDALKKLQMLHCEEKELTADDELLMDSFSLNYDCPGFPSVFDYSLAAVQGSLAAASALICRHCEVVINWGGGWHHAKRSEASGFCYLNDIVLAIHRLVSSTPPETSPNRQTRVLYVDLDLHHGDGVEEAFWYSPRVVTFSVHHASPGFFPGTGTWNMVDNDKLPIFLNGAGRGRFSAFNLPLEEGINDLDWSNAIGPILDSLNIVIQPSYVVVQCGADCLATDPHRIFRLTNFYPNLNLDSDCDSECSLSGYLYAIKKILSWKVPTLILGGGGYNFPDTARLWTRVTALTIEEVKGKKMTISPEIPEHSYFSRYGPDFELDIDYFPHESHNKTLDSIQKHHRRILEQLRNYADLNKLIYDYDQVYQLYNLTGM
Outline: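 smHDAC8 produced in E. coli. Fluor de Lys kit: compound, Fluor de Lys-HDAC8 substrate (50 µM) and enzyme incubated 90 min at 37°C, then Developer II for 45 min at 30°C. Reaction stopped with trichostatin A (2 µM). Fluorescence read at ex 390/em 460 nm. IC50 given as mean ± S.E.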

Histone deacetylase 8 [3] = target: T3, Histone deacetylase 8 (Homo sapiens, UniProt Q9BY41); experiment: Inhibition of recombinant human HDAC8 using Fluor de Lys as substrate preincubated for 90 mins followed by BML-KI176 addition measured after 45 mins by fluorescence assay; conditions: read-out: IC50
T3 sequence (Q9BY41 whole entry): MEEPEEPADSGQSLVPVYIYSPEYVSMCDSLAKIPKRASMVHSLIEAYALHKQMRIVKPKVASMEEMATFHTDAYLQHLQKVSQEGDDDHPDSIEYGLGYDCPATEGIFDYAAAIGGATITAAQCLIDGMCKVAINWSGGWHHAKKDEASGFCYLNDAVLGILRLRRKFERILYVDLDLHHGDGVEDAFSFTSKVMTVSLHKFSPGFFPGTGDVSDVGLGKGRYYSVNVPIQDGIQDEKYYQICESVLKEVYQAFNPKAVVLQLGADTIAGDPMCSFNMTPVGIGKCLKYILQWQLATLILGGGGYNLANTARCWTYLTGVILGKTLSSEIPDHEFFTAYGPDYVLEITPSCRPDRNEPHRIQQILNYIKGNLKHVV

[4] = target: T4, Protein deacetylase HDAC6 (Homo sapiens, UniProt Q9UBN7); experiment: Inhibition of recombinant human HDAC6 using Cbz-(Ac)Lys-AMC as substrate preincubated for 90 mins followed by trypsin addition measured after 20 mins by fluorescence assay; conditions: read-out: IC50
T4 sequence (Q9UBN7 whole entry): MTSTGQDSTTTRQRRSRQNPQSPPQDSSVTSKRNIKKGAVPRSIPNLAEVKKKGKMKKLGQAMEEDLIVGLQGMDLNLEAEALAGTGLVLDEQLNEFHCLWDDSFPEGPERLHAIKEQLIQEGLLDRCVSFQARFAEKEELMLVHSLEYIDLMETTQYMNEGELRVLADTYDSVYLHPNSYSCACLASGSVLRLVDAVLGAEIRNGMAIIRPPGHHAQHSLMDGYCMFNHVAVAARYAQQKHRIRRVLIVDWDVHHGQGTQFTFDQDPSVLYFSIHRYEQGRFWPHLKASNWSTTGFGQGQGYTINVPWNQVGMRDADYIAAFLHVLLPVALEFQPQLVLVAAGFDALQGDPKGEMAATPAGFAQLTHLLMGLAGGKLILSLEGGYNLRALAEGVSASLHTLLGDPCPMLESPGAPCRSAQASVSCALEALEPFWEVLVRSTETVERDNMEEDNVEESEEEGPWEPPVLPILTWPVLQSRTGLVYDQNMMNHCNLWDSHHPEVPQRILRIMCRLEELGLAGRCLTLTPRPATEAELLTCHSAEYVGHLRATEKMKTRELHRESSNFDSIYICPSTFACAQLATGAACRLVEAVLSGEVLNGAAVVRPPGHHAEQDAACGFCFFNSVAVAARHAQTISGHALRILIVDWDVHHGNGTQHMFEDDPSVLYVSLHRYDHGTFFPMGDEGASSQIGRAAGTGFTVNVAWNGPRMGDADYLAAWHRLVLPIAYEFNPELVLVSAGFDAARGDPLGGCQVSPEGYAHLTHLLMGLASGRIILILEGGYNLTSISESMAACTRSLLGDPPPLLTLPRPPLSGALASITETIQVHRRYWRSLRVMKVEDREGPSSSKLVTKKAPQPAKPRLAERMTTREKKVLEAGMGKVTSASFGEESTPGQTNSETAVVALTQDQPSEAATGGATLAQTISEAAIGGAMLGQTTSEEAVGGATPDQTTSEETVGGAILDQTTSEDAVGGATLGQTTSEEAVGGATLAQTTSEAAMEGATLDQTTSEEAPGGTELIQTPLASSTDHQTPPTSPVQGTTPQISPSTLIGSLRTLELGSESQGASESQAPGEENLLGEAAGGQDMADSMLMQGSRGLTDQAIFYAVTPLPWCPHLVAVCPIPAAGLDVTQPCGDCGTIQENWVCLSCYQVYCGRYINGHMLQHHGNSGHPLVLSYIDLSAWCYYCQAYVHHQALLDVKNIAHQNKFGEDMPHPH

Schistosoma mansoni [5] = experiment: Antiparasitic activity against schistosomula stage of Schistosoma mansoni assessed as parasite viability at 20 uM after 48 hrs by Alamar Blue assay relative to control; format: functional
Outline: (§1)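 Mechanically transformed S. mansoni schistosomula, 100 per well, in Medium 199 with 10% FCS, penicillin, streptomycin and rifampicin, held 3 h at 37°C/5% CO2 before use. […] Resazurin added at 48 h; fluorescence (ex 530/em 590 nm) read 24 h later, corrected for drug-medium background. Ethanol-killed larvae as dead control. Triplicate wells, two biological replicates.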

Schistosoma mansoni [6] = experiment: Antiparasitic activity against schistosomula stage of Schistosoma mansoni assessed as parasite viability at 10 uM after 48 hrs by Alamar Blue assay relative to control; format: functional; outline: as §1
Schistosoma mansoni [7] = experiment: Antiparasitic activity against schistosomula stage of Schistosoma mansoni assessed as parasite viability after 48 hrs by Alamar Blue assay; format: functional, organism-based; outline: as §1
[8] = Cytotoxicity against HEK293 cells assessed as cell viability at 50 uM after 24 hrs by Alamar Blue assay relative to control; format: cell-based; conditions: human, read-out: Activity
Outline: (§2)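 AlamarBlue added after 24 h, incubated a further 21 h; resorufin fluorescence ex 560/em 590 nm. Triplicates; viability relative to untreated cells; daunorubicin positive control.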

Histone deacetylase 1 [9] = target: T1, Histone deacetylase 1; experiment: Inhibition of recombinant human HDAC1 using Cbz-(Ac)Lys-AMC as substrate preincubated for 90 mins followed by trypsin addition measured after 20 mins by fluorescence assay; conditions: read-out: IC50
HEK293 = experiment: Cytotoxicity against HEK293 cells assessed as cell viability after 24 hrs by Alamar Blue assay; format: cell-based; conditions: Homo sapiens, HEK293, 24 h; outline: as §2
Schistosoma mansoni [10] = experiment: Antiparasitic activity against schistosomula stage of Schistosoma mansoni assessed as parasite viability at 20 uM after 1 to 2 days by microscopy; format: functional, organism-based
Outline: (§3)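 Microscopy viability: 2,000 schistosomula per well in M199 (10 mM HEPES, pH 7.4, supplemented), 37°C, 5% CO2; inhibitor at 10 or 20 µM in DMSO, medium refreshed daily, up to 5 days. Dead larvae scored by granular appearance, tegumental defects and lack of motility; ≥300 larvae per time point; % viable larvae. Three biological replicates in duplicate.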

Schistosoma mansoni [11] = experiment: Antiparasitic activity against schistosomula stage of Schistosoma mansoni assessed as parasite viability at 10 to 20 uM after 5 days by microscopy relative to control; format: functional, organism-based; outline: as §3
Schistosoma mansoni [12] = experiment: Antiparasitic activity against adult Schistosoma mansoni assessed as reduction in egg lying at 20 uM after 5 days by microscopy relative to control; format: functional; set-up: scale not given: the % may be the effect or the level left
Outline: (§4)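 Adult worm pairs perfused from infected hamsters; ten pairs per well in 2 mL M199 (pH 7.4, 10 mM HEPES, supplemented as for schistosomula), 37°C, 5% CO2. Cultured 5 days before adding inhibitors in DMSO; medium and inhibitor refreshed daily. Eggs in recovered, centrifuged medium counted by microscopy. Two biological replicates in triplicate.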

Schistosoma mansoni [13] = experiment: Antiparasitic activity against schistosomula stage of Schistosoma mansoni assessed as parasite viability at 10 uM measured within 2 days by microscopy; format: functional, organism-based; outline: as §3
Schistosoma mansoni [14] = experiment: Antiparasitic activity against adult Schistosoma mansoni assessed as reduction in egg lying at 10 uM after 5 days by microscopy relative to control; format: functional, organism-based; outline: as §4
Schistosoma mansoni [15] = experiment: Antiparasitic activity against adult Schistosoma mansoni assessed as separation of male and female worm pairs at 20 uM after 5 days by microscopy relative to control; format: functional
Outline: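 Hamster-perfused worm pairs, ten per well in 2 mL buffered supplemented M199 (10 mM HEPES, pH 7.4), 37°C, 5% CO2, pre-cultured 5 days, then inhibitor in DMSO at 10 or 20 µM; medium and compound renewed daily. Pairs still coupled counted daily by microscopy for up to 5 days. Two biological replicates in triplicate.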

T1 sequence (Q13547 whole entry): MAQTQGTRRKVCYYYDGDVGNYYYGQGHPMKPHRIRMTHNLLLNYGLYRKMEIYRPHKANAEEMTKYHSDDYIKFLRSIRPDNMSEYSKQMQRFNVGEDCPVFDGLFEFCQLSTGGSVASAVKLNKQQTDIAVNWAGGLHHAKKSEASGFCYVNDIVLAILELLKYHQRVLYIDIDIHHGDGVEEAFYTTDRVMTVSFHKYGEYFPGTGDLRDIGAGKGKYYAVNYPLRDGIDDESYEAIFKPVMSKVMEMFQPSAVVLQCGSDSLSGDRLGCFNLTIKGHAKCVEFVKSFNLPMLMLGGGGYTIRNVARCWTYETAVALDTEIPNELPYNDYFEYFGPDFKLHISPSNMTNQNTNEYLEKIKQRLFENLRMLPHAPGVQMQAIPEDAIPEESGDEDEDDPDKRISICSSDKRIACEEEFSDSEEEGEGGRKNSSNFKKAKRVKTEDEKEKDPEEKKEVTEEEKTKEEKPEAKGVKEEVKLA

Row | Compound | inhibition (Histone deacetylase 1 [1]) [%] | IC50 (Histone deacetylase 8 [2]) [nM] | IC50 (Histone deacetylase 8 [3]) [nM] | IC50 [4] [nM] | IC50 (Histone deacetylase 1 [9]) [µM] | EC50 (Schistosoma mansoni [7]) [µM] | Activity (Schistosoma mansoni [5]) [%] | Activity (Schistosoma mansoni [6]) [%] | Activity (Schistosoma mansoni [7]) | viability at 24 h, 50 µM [8] [%] | IC50 (HEK293) [µM] | Activity (Schistosoma mansoni [10]) | Activity (Schistosoma mansoni [11]) | Activity (Schistosoma mansoni [12]) [%] | Activity (Schistosoma mansoni [13]) | Activity (Schistosoma mansoni [14]) | Activity (Schistosoma mansoni [15]) [%]
1 | O=C(NO)c1ccc(Cl)c(NC(=O)c2ccc(Cl)cc2)c1 | – | 235 | 292 | 90 | 3.8 | – | 49.3 | 71.8 | – | 81.6 | – | – | – | – | – | – | –
2 | COc1ccc(C(=O)Nc2cc(C(=O)NO)ccc2OC)cc1 | – | 106 | 77.1 | 400 | 2.6 | – | 64.6 | 74.6 | – | 61.9 | – | – | – | – | – | – | –
3 | O=C(NO)c1ccc(Cl)c(NC(=O)c2ccc(Cl)cc2Cl)c1 | – | 191 | 1180 | 800 | 31.6 | – | 59.3 | 72.5 | – | 70.4 | – | – | – | – | – | – | –
4 | Cc1ccc(C(=O)NO)cc1NC1CCCCC1 | 49.5 | 600 | 104 | – | – | – | – | 84.3 | – | 70.2 | – | – | – | – | – | – | –
5 | COc1ccc(C(=O)Nc2cc(C(=O)NO)ccc2Cl)cc1 | – | 147 | 236 | 130 | 4.1 | – | 60.7 | 63.2 | – | 62.5 | – | – | – | – | – | – | –
6 | CN(C)c1cccc(C(=O)NO)c1 | 37.4 | 1580 | 70.2 | – | – | – | – | 92.6 | – | 92.7 | – | – | – | – | – | – | –

More lines, main results first:

Row | inhibition (Histone deacetylase 1 [1]) [%] | IC50 (Histone deacetylase 8 [2]) [nM] | IC50 (Histone deacetylase 8 [3]) [nM] | IC50 [4] [nM] | IC50 (Histone deacetylase 1 [9]) [µM] | EC50 (Schistosoma mansoni [7]) [µM] | Compound | Activity (Schistosoma mansoni [5]) [%] | Activity (Schistosoma mansoni [6]) [%] | Activity (Schistosoma mansoni [7]) | viability at 24 h, 50 µM [8] [%] | IC50 (HEK293) [µM] | Activity (Schistosoma mansoni [10]) | Activity (Schistosoma mansoni [11]) | Activity (Schistosoma mansoni [12]) [%] | Activity (Schistosoma mansoni [13]) | Activity (Schistosoma mansoni [14]) | Activity (Schistosoma mansoni [15]) [%]
7 | 41.4 | 1080 | 143 | – | – | – | O=C(NO)c1cccc(NCc2ccccc2)c1 | – | – | – | – | – | – | – | – | – | – | –
8 | – | 92 | 149 | 600 | 2.08 | – | CCOc1ccc(C(=O)NO)cc1NC(=O)c1ccc(-c2ccccc2)cc1 | 35.8 | 77.9 | Dose-dependent effect | 80.3 | – | – | – | – | – | – | –
9 | – | – | – | – | – | 16.1 | COc1ccc(C(=O)NO)cc1NC(=O)c1ccc(-c2ccccc2)cc1 | 33.4 | 64.8 | Dose-dependent effect | 12.3 | 199 | Active | inactive | 80 | Active | Active | 90
10 | – | 178 | 318 | 500 | 22.3 | – | O=C(NO)c1ccc(F)c(NC(=O)c2ccccc2)c1 | 78.6 | 82 | – | 81.8 | – | – | – | – | – | – | –
11 | – | 220 | 29 | 2600 | 3.6 | – | CC(C)Oc1ccc(C(=O)NO)cc1NC(=O)c1ccccc1 | 68.7 | 75 | – | 129 | – | – | – | – | – | – | –
12 | – | 122 | 548 | 2300 | 13 | – | COc1ccc(C(=O)NO)cc1NC(=O)c1ccc(Cl)cc1Cl | 50.7 | 77.8 | – | 95.1 | – | – | – | – | – | – | –
